Compounds with a hit are over-represented: about 3.8% of the library has one in this group of screens.
Kir21 block: Kir2.1 (mouse) channel inhibition | HEK293-Kir2.1, FluxOR thallium flux fluorescence; active compounds read low | B-score at 10 µM | 310,000 tested, 0.85% active;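 active means fluorescence ratio B-score at or below minus 3 SD of library scores, with starting-brightness B-score within 2 SD, cut at about -4.2 in these data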;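 further: channel flux triggered by added potassium and thallium sulfate stimulus; B-score of peak minus minimum fluorescence over baseline after thallium stimulus; more negative B-score means stronger Kir2.1 block with less thallium influx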
Target sequence (P35561 whole entry, looked up): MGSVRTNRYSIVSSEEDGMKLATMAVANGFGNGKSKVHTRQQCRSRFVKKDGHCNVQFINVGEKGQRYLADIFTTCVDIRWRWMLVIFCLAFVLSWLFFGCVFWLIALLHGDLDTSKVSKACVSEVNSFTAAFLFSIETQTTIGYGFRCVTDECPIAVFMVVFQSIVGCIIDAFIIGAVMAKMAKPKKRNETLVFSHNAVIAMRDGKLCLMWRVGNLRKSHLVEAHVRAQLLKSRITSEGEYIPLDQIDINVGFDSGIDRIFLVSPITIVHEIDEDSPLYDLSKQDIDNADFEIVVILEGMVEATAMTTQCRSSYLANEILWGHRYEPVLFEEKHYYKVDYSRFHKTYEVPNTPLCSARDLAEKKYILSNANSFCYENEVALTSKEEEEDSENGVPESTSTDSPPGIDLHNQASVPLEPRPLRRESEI
hERG protect: hERG (human) protection from proarrhythmic block. AID 1511. CHO-hERG, FluxOR thallium flux, dofetilide IC70 present. 310,000 tested, 0.51% active. activation (rescue from dofetilide block), less the hit threshold, % at 10 µM;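 active means activation above the mean of controls blocked by dofetilide plus 5 SD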;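 further: thallium influx through hERG after potassium depolarization seen as dye fluorescence rise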
KCNK9 block: human KCNK9 channel inhibition | Q9NPC2 | HEK293 KCNK9, FluxOR thallium flux fluorescence; active compounds read low | B-score at 10 µM | 310,000 tested, 1.2% active | AID 488922;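 active means ratio B-score over 3 SD below the library mean, with starting fluorescence within 5 SD of its mean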;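 further: negative B-score means less thallium flux so channel inhibition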
KCNQ1 act: potentiators or activators of human KCNQ1 potassium channel; P51787; CHO-K1 KCNQ1, thallium flux FluxOR fluorescence; active compounds read high; B-score at 10 µM; 310,000 tested, 0.35% active;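 active means fluorescence ratio B-score, a plate-corrected score, at least three library SD, with initial intensity B-score within 5 SD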
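Assay system: stable KCNQ1 CHO-K1 line; medium: assay buffer, equal DMSO in all wells; timing: 90 min dye loading and 20 min compound exposure, both at room temperature; technique: kinetic FluxOR thallium fluorescence, 10-s 1-Hz baseline, 110-s post-stimulus read; read-out basis: B score of baseline-normalized fluorescence ratio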
KCNK3 inh: human KCNK3 channel inhibition, primary screen; 340,000 tested, 0.84% active; B-score at 10 µM; O14649; AID 602410; CHO-KCNK3 thallium flux, FluxOR fluorescence; active compounds read low;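 active means B-score under library mean minus 4 SD, starting fluorescence ratio at most library mean plus 5 SD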;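 further: more negative B-score means stronger inhibition of thallium flux through KCNK3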
KCNQ1 block: blocks the human KCNQ1 potassium channel. P51787. CHO-K1 KCNQ1, FluxOR thallium flux fluorescence; active compounds read high. B-score at 10 µM. 310,000 tested, 1.3% active;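 active means compounds whose thallium flux B-score, printed positive for inhibition, exceeds three library SD while starting fluorescence stays within three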;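 further: channel opened by potassium depolarization with thallium stimulus after 20 min compound exposure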
KCNQ1 inh valid: reconfirmed blocker of the human KCNQ1 potassium channel; KCNQ1 cell line, FluxOR thallium flux fluorescence; AID 588353; inhibition, % at 10 µM; shares compounds with KCNQ1 block; 1,600 tested, 93% active;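 active means primary screen active, with duplicate mean exceeding buffer control mean plus 3 SD of buffer wells, cut at about 28% in these data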;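 further: 0% = buffer control ratio and 100% = XE991 inhibitor control ratio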
CHO Tl flux: KCNQ1 inhibitor counter-screen hit in parental CHO cells; 1,600 tested, 21% active; shares compounds with KCNQ1 block; parental CHO-K1, FluxOR thallium flux fluorescence ratio; active compounds read low; zero means no signal rise above baseline; fluorescence ratio (Tl flux) at 10 µM;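 active means mean of duplicate thallium-flux fluorescence ratios in parental host cells more than 5 SD below the buffer control mean, cut at about 0.38 in these data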;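 further: ratio is peak minus minimum fluorescence divided by baseline fluorescence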
KCNQ1 ephys val: human KCNQ1 inhibition validated by electrophysiology; shares compounds with KCNQ1 block; KCNQ1-CHO cells, automated patch clamp current; calls only at 10 µM; 490 tested, 20% active;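 active means KCNQ1 current drop exceeding 3 SD of negative control wells, seen in both duplicate runs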;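 further: steady state current during a 2 s step from -80 to +40 mV; negative values mean current inhibition and positive values mean potentiation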
KCNQ2 inh: selectivity of KCNQ1 inhibitors: inhibition of rat KCNQ2 channel; inhibition, % at 10 µM; 1,600 tested, 71% active; KCNQ2 cells, FluxOR thallium flux fluorescence; shares compounds with KCNQ1 block;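 active means mean percent inhibition of the KCNQ2 thallium signal more than 5 SD above the buffer-only control wells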;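 further: KCNQ2 expressed in CHO cells; 0% = buffer control wells and 100% = XE-991 inhibitor control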
KCNQ1-KCNE1 inh: human KCNQ1/KCNE1 inhibition in KCNQ1 specificity screen; shares compounds with KCNQ1 block; KCNQ1/KCNE1 cells, FluxOR thallium flux fluorescence; inhibition, % at 10 µM; 1,600 tested, 77% active; AID 652147;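 active means mean percent inhibition of duplicate wells above the buffer-only control mean plus 3 SD of those controls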;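 further: 0% = buffer only wells and 100% = XE-991 inhibitor control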
The depositor's hits bear a star; i = inactive; . = not tested or not shown; + = active, no number.

SMILES	Kir21 block	hERG protect	KCNK9 block	KCNQ1 act	KCNK3 inh	KCNQ1 block	KCNQ1 inh valid	CHO Tl flux	KCNQ2 inh	KCNQ1-KCNE1 inh	others
O=C(CCSc1ccccc1)N1CCN(c2ccccc2)CC1	2.4	-12	i	i	i	7*	26*	0.47	i	64%*
Cc1cc(C(=O)N/N=C/c2c(C)[nH]n(-c3ccccc3)c2=O)n[nH]1	1.1	-8	i	i	i	i	.	.	.	.
O=C1c2cccc3c(O)ccc(c23)C(=O)N1Cc1ccco1	-16	-56	i	i	i	22*	+	0.011*	i	i
Cc1cc(N2CCCC2=O)cc(C)c1S(=O)(=O)NCCOc1ccc(C(C)(C)C)cc1	-0.35	-18	i	i	i	10*	138*	0.43	112%*	141%*	KCNQ1 ephys val=i
CSc1ccc(OC2CCCCC2NS(=O)(=O)c2ccc(Cl)cc2)cc1 (centres undefined)	0.32	-8	i	i	i	6*	120*	0.41	115%*	142%*	KCNQ1 ephys val=i
CCSC1=N/C(=C\c2ccc(C(=O)O)cc2)C(=O)S1	-1.4	-14	i	i	i	i	.	.	.	.
Nc1nc(Cl)cc(N2CCC(c3cc(-c4ccc(Cl)cc4Cl)n[nH]3)CC2)n1	-0.45	-15	i	i	i	6*	136*	0.37*	113%*	174%*
O=c1cc(N2CCCCC2)c(-c2ccccc2)nn1Cc1ccc(Cl)cc1	2.4	-4	i	i	i	i	.	.	.	.
CC(=O)Nc1sc(/C(C#N)=C/c2ccc(Cl)c(Cl)c2)nc1-c1ccc(C)cc1	-0.62	-19	i	i	i	16*	+	0.23*	i	i
C=CC[C@H](CC(=O)N(CCO)Cc1ccccc1)C(=O)N[C@H](COC(=O)[C@@H](CC=C)CC(=O)OC(C)(C)C)c1ccccc1	.	.	.	.	i	.	.	.	.	.
O=c1[nH]cnc2scc(-c3ccccc3)c12	-0.55	-7	i	i	i	i	.	.	.	.
CS(=O)(=O)c1ncc(Cl)c(C(=O)Nc2ccc(N3CCOCC3)cc2)n1	-3.9	-27	i	i	i	7*	73*	0.41	92%*	108%*
COc1ccc(NC(=O)C2CCN(C(=O)Nc3ccccc3)CC2)cc1S(=O)(=O)N(C)C	.	.	.	.	i	.	.	.	.	.
Cc1nc2ccccc2c(=O)n1NC(=O)C1CC1	-0.28	-14	i	i	i	i	.	.	.	.
Cc1noc(C(=O)Nc2ccc(Cl)cc2)c1Cl	0.43	-2	i	i	.	i	.	.	.	.
COc1cccc(/C=N/NC(=O)C(=O)N/N=C/c2cccc(OC)c2O)c1O	.	.	.	.	i	.	.	.	.	.
Cn1ncc2c(N3CCN(c4ccc(Cl)c(Cl)c4)CC3)ncnc21	0.15	-16	i	i	i	10*	103*	0.48	i	61%*	KCNQ1 ephys val=i
Cc1cc(Br)ccc1NC(=O)c1sc2ncnc(N3CCN(c4ccccn4)CC3)c2c1C	-0.43	-17	i	i	i	6*	89*	0.44	104%*	82%*	KCNQ1 ephys val=i
COCC1CCN(C(=O)c2cc(COc3ccccc3SC)on2)C1 (centres undefined)	-1.8	-9	i	i	i	i	.	.	.	.

Compound activity as filed in PubChem BioAssay.
